From ChEMBL document CHEMBL1629439, “High-throughput identification of antibacterials against methicillin-resistant Staphylococcus aureus (MRSA) and the transglycosylase” (Bioorg Med Chem, 2010)
≈ marks a conversion by molar mass, not a printed value.

Key:
[1] = system: Staphylococcus aureus; assay: Antimicrobial activity against oxacillin- and methicillin-resistant Staphylococcus aureus isolate Sa-OXA-R2 after 18 to 24 hrs by alamar blue assay; assay type: functional
In short: (§1)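 Broth microdilution per NCCLS standard, Mueller-Hinton broth, 8-point twofold dilutions; exponentially growing cells at 5 10^5 cells/ml with compound, 18–24 h at 37 C; 20% Alamar blue added, fluorescence read; MIC90 taken as lowest concentration preventing at least 90% growth.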

[2] = system: Acinetobacter baumannii; assay: Antimicrobial activity against Acinetobacter baumannii ATCC 49139 after 18 to 24 hrs by alamar blue assay; assay type: functional; conditions: Acinetobacter baumannii, ATCC 49139; read-out: MIC
In short: (§2)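 Broth microdilution per NCCLS in Mueller-Hinton broth, 8-point twofold dilutions, 384-well format. Exponential-phase cells at 5 × 10^5 cells/ml incubated with compound 18–24 h at 37 °C, then 20% Alamar blue added and fluorescence read. MIC90 taken as the lowest concentration preventing at least 90% bacterial growth.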

[3] = system: Serratia marcescens; assay: Antimicrobial activity against Serratia marcescens ATCC 14756 after 18 to 24 hrs by alamar blue assay; assay type: functional; conditions: Serratia marcescens, ATCC 14756; read-out: MIC; in short: as §2
[4] = system: Staphylococcus aureus; assay: Antimicrobial activity against methicillin-resistant Staphylococcus aureus isolate NTUH4722 after 18 to 24 hrs by alamar blue assay; assay type: functional; in short: as §1
[5] = system: Stenotrophomonas maltophilia; assay: Antimicrobial activity against Stenotrophomonas maltophilia ATCC 13637 after 18 to 24 hrs by alamar blue assay; assay type: functional; conditions: Stenotrophomonas maltophilia, ATCC 13637; read-out: MIC; in short: as §2
[6] = system: Pseudomonas aeruginosa; assay: Antimicrobial activity against Pseudomonas aeruginosa ATCC 25619 after 18 to 24 hrs by alamar blue assay; assay type: functional; conditions: Pseudomonas aeruginosa, ATCC 25619; read-out: MIC; in short: as §2
[7] = system: Staphylococcus aureus; assay: Antimicrobial activity against Staphylococcus aureus ATCC 29213 after 18 to 24 hrs by alamar blue assay
[8] = system: Mycolicibacterium smegmatis; assay: Antimicrobial activity against Mycobacterium smegmatis BCRC 11565 after 18 to 24 hrs by alamar blue assay; assay type: functional; conditions: Mycolicibacterium smegmatis, BCRC 11565; read-out: MIC; in short: as §2
[9] = system: Escherichia coli; assay: Antimicrobial activity against Escherichia coli ATCC […] after 18 to 24 hrs by alamar blue assay; assay type: functional; conditions: Escherichia coli; read-out: MIC; in short: as §2
[10] = system: Bacillus subtilis; assay: Antimicrobial activity against Bacillus subtilis ATCC 23857 after 18 to 24 hrs by alamar blue assay; assay type: functional; in short: as §2
[11] = system: Staphylococcus aureus; assay: Antimicrobial activity against methicillin-resistant Staphylococcus aureus ATCC 33592 after 18 to 24 hrs by alamar blue assay; assay type: functional; conditions: Staphylococcus aureus, ATCC 33592; read-out: MIC; in short: as §1

| SMILES | MIC [1] | MIC [2] | MIC [3] | MIC [4] | MIC [5] | MIC [6] | MIC [7] | MIC [8] | MIC [9] | MIC [10] | MIC [11] |
| --- | --- | --- | --- | --- | --- | --- | --- | --- | --- | --- | --- |
| Cc1ccc(C)c(NS(=O)(=O)c2ccc3c(c2)NCC(C)C(=O)S3)c1 (stereo unspecified) | > 64 µg/mL | > 256 µg/mL | > 256 µg/mL | 32 µg/mL (≈ 85 µM) | > 256 µg/mL | > 256 µg/mL | 2 µg/mL (≈ 5.31 µM) | > 64 µg/mL | > 256 µg/mL | < 0.03 µg/mL | 16 µg/mL (≈ 42.5 µM) |
| O=C(Nc1nnc(-c2ccc(Cl)cc2)o1)c1cccc(C(F)(F)F)c1 | 0.125 µg/mL (≈ 0.34 µM) | > 256 µg/mL | > 256 µg/mL | 0.125 µg/mL (≈ 0.34 µM) | > 256 µg/mL | > 256 µg/mL | 1 µg/mL (≈ 2.72 µM) | 0.5 µg/mL (≈ 1.36 µM) | > 256 µg/mL | 0.5 µg/mL (≈ 1.36 µM) | 0.5 µg/mL (≈ 1.36 µM) |
| O=C(Nc1cc(Cl)ccc1Cl)c1cc(Br)cc(Br)c1O | 0.5 µg/mL (≈ 1.14 µM) | 16 µg/mL (≈ 36.4 µM) | 16 µg/mL (≈ 36.4 µM) | 0.5 µg/mL (≈ 1.14 µM) | 16 µg/mL (≈ 36.4 µM) | 16 µg/mL (≈ 36.4 µM) | 1 µg/mL (≈ 2.27 µM) | 0.5 µg/mL (≈ 1.14 µM) | 8 µg/mL (≈ 18.2 µM) | < 0.03 µg/mL | 1 µg/mL (≈ 2.27 µM) |
| CCC1Sc2ccc(S(=O)(=O)Nc3cc(Cl)ccc3C)cc2NC1=O (stereo unspecified) | 16 µg/mL (≈ 40.3 µM) | > 256 µg/mL | > 256 µg/mL | 16 µg/mL (≈ 40.3 µM) | > 256 µg/mL | > 256 µg/mL | 4 µg/mL (≈ 10.1 µM) | > 64 µg/mL | > 256 µg/mL | < 0.03 µg/mL | > 64 µg/mL |
| CC(C)N1C(=O)/C(=C/c2ccc([N+](=O)[O-])o2)SC1=S | 1 µg/mL (≈ 3.35 µM) | > 256 µg/mL | > 256 µg/mL | 2 µg/mL (≈ 6.7 µM) | > 256 µg/mL | 2 µg/mL (≈ 6.7 µM) | 0.25 µg/mL (≈ 0.838 µM) | 1 µg/mL (≈ 3.35 µM) | 16 µg/mL (≈ 53.6 µM) | < 0.03 µg/mL | 1 µg/mL (≈ 3.35 µM) |
| COc1ccccc1N1C(=O)c2cc([N+](=O)[O-])cc3cc([N+](=O)[O-])cc(c23)C1=O | 0.3 µg/mL (≈ 0.763 µM) | > 256 µg/mL | > 256 µg/mL | 2.5 µg/mL (≈ 6.36 µM) | > 256 µg/mL | > 256 µg/mL | 1.25 µg/mL (≈ 3.18 µM) | 4 µg/mL (≈ 10.2 µM) | > 256 µg/mL | 4 µg/mL (≈ 10.2 µM) | 2.5 µg/mL (≈ 6.36 µM) |
| CCN1C(=O)/C(=C/c2ccc([N+](=O)[O-])o2)SC1=S | 0.25 µg/mL (≈ 0.879 µM) | > 256 µg/mL | > 256 µg/mL | 0.125 µg/mL (≈ 0.44 µM) | > 256 µg/mL | 2 µg/mL (≈ 7.03 µM) | 0.5 µg/mL (≈ 1.76 µM) | 1 µg/mL (≈ 3.52 µM) | 16 µg/mL (≈ 56.3 µM) | < 0.03 µg/mL | 0.5 µg/mL (≈ 1.76 µM) |
| CNC(=O)c1ccsc1NC(=O)c1ccc([N+](=O)[O-])o1 | 0.5 µg/mL (≈ 1.69 µM) | 12 µg/mL (≈ 40.6 µM) | 32 µg/mL (≈ 108 µM) | 0.5 µg/mL (≈ 1.69 µM) | 32 µg/mL (≈ 108 µM) | 128 µg/mL (≈ 433 µM) | 2 µg/mL (≈ 6.77 µM) | 0.5 µg/mL (≈ 1.69 µM) | 256 µg/mL (≈ 867 µM) | 0.06 µg/mL (≈ 0.203 µM) | 0.5 µg/mL (≈ 1.69 µM) |
| CSc1nc2ccc(NC(=O)c3ccc([N+](=O)[O-])o3)cc2s1 | 1 µg/mL (≈ 2.98 µM) | 12 µg/mL (≈ 35.8 µM) | 32 µg/mL (≈ 95.4 µM) | 1 µg/mL (≈ 2.98 µM) | 32 µg/mL (≈ 95.4 µM) | 128 µg/mL (≈ 382 µM) | 1 µg/mL (≈ 2.98 µM) | 0.5 µg/mL (≈ 1.49 µM) | 256 µg/mL (≈ 763 µM) | 0.06 µg/mL (≈ 0.179 µM) | 1 µg/mL (≈ 2.98 µM) |
| CCc1cc(O)nc(N2NC(C)=CC2NC(=O)c2ccccc2F)n1 (stereo unspecified) | 1 µg/mL (≈ 2.91 µM) | > 256 µg/mL | > 256 µg/mL | 2 µg/mL (≈ 5.82 µM) | > 256 µg/mL | > 256 µg/mL | 1 µg/mL (≈ 2.91 µM) | 0.25 µg/mL (≈ 0.728 µM) | > 256 µg/mL | 0.25 µg/mL (≈ 0.728 µM) | 4 µg/mL (≈ 11.6 µM) |
| Cc1ccc(-c2nnc(NC(=O)c3nc4ccccc4s3)o2)c(C)c1 | 0.25 µg/mL (≈ 0.713 µM) | > 256 µg/mL | > 256 µg/mL | 0.25 µg/mL (≈ 0.713 µM) | > 256 µg/mL | > 256 µg/mL | 0.5 µg/mL (≈ 1.43 µM) | 0.5 µg/mL (≈ 1.43 µM) | > 256 µg/mL | 0.5 µg/mL (≈ 1.43 µM) | 0.5 µg/mL (≈ 1.43 µM) |
